Active and inactive are the calls of the source. The rule behind the calls is not given here.
What was measured:
[1] = molecular target: Sphingosine 1-phosphate receptor 3 (Homo sapiens) (UniProt Q99500); test: Ratio of agonistic Emax for S1P to compound for human S1P3 receptor by [35S]GTPgammaS binding assay; assay type: functional
In short: (§1)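 The chemically phosphorylated compounds were tested as agonists at each individual S1P receptor. Agonist-stimulated binding of GTP[γ-35S] to membranes was measured. EC50 and Emax were normalized to those of S1P run in the same assay.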

[2] = molecular target: Sphingosine 1-phosphate receptor 3 (Homo sapiens) (UniProt Q99500); test: Ratio of agonistic EC50 for S1P to compound for human S1P3 receptor by [35S]GTPgammaS binding assay; assay type: functional; in short: as §1
[3] = molecular target: Sphingosine 1-phosphate receptor 2 (Homo sapiens) (UniProt O95136); test: Ratio of agonistic Emax for S1P to compound for human S1P2 receptor by [35S]GTPgammaS binding assay; assay type: functional; in short: as §1
Sphingosine 1-phosphate receptor 2 (Homo sapiens), sequence (O95136 whole entry): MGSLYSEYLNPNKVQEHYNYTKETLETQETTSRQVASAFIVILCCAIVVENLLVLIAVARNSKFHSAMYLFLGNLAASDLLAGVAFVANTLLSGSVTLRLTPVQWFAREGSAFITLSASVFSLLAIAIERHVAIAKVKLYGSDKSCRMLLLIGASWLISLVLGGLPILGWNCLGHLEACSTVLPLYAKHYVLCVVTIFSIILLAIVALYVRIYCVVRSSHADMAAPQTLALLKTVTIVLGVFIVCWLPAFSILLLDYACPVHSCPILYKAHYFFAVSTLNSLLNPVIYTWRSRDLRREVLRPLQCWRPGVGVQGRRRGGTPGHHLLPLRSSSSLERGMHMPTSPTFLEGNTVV

[4] = molecular target: Sphingosine 1-phosphate receptor 1 (Homo sapiens) (UniProt P21453); test: Ratio of agonistic Emax for S1P to compound for human S1P1 receptor by [35S]GTPgammaS binding assay; assay type: functional; in short: as §1
Sphingosine 1-phosphate receptor 1 (Homo sapiens), sequence (P21453 whole entry): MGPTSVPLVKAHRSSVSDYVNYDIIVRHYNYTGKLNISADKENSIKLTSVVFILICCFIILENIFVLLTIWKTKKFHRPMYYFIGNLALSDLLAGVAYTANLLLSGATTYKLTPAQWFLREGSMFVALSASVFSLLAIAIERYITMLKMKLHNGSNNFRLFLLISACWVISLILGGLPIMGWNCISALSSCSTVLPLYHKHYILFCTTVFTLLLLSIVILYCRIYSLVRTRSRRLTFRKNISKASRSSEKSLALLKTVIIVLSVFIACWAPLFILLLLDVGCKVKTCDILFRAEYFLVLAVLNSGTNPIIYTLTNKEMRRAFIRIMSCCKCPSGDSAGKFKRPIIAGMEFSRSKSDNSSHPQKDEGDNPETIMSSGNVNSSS

[5] = molecular target: Sphingosine 1-phosphate receptor 5 (Homo sapiens) (UniProt Q9H228); test: Ratio of agonistic EC50 for S1P to compound for human S1P5 receptor by [35S]GTPgammaS binding assay; assay type: functional; in short: as §1
Sphingosine 1-phosphate receptor 5 (Homo sapiens), sequence (Q9H228 whole entry): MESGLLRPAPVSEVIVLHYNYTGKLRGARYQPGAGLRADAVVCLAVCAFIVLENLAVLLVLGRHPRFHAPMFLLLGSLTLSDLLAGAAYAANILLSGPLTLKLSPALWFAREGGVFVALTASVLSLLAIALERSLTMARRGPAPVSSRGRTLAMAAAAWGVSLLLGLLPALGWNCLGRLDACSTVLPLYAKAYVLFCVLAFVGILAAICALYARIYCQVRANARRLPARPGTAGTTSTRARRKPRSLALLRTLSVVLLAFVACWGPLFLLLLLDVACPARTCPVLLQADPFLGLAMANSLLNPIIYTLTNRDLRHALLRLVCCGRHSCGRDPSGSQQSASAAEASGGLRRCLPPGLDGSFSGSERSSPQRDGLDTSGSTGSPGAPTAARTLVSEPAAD

[6] = molecular target: Sphingosine 1-phosphate receptor 1 (Homo sapiens) (UniProt P21453); test: Ratio of agonistic EC50 for S1P to compound for human S1P1 receptor by [35S]GTPgammaS binding assay; assay type: functional; in short: as §1
[7] = molecular target: Sphingosine 1-phosphate receptor 5 (Homo sapiens) (UniProt Q9H228); test: Ratio of agonistic Emax for S1P to compound for human S1P5 receptor by [35S]GTPgammaS binding assay; assay type: functional; in short: as §1
[8] = molecular target: T1, Sphingosine kinase 2 (Homo sapiens) (UniProt Q9NRA0); test: Activity at human SPHK2 at 100 uM
T1 sequence (whole entry): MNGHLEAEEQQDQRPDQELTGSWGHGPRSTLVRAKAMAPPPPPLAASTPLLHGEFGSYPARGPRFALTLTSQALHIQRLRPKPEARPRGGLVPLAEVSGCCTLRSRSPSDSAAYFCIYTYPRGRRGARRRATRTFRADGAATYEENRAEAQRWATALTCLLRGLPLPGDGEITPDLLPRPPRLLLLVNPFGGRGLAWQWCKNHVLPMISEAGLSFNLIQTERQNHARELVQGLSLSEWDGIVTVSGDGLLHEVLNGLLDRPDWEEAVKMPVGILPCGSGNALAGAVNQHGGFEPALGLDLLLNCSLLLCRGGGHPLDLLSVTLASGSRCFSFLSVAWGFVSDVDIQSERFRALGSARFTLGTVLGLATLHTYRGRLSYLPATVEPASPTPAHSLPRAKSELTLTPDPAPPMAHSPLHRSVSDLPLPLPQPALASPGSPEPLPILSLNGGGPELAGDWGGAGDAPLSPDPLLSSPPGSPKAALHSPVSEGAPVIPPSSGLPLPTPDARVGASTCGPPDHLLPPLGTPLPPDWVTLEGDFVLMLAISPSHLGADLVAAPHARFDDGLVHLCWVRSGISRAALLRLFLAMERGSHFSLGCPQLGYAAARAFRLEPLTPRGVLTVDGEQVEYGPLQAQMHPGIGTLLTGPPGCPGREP

Mus musculus = test: Induction of S1P1-mediated lymphopenia in mouse assessed as lymphocyte depletion at 10 mg/kg, ip after 20 hrs; assay type: functional; details: route intraperitoneal
In short: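 Mice received a single ip injection. Lymphocyte depletion from peripheral blood was assessed 20 h after dosing.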

[9] = molecular target: T2, Sphingosine 1-phosphate receptor 4 (Homo sapiens) (UniProt O95977); test: Ratio of agonistic Emax for S1P to compound for human S1P4 receptor by [35S]GTPgammaS binding assay; assay type: functional; in short: as §1
T2 sequence (whole entry): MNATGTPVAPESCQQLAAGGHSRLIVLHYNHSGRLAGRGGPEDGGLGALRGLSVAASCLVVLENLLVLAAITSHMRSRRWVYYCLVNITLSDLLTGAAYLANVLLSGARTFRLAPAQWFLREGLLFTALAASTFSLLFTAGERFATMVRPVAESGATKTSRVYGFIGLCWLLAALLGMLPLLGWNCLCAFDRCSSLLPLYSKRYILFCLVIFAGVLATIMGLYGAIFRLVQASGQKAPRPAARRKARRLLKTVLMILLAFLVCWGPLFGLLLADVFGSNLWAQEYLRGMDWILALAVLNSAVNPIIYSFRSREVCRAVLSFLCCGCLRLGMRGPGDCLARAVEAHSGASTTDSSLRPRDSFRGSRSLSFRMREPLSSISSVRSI

[10] = molecular target: T2, Sphingosine 1-phosphate receptor 4 (Homo sapiens); test: Ratio of agonistic EC50 for S1P to compound for human S1P4 receptor by [35S]GTPgammaS binding assay; assay type: functional; in short: as §1
[11] = molecular target: Sphingosine 1-phosphate receptor 2 (Homo sapiens) (UniProt O95136); test: Ratio of agonistic EC50 for S1P to compound for human S1P2 receptor by [35S]GTPgammaS binding assay; assay type: functional; in short: as §1
[12] = molecular target: T1, Sphingosine kinase 2 (Homo sapiens); test: Activity at human SPHK2 at 15 uM
[13] = molecular target: Sphingosine kinase 1 (Homo sapiens) (UniProt Q9NYA1); test: Activity at human SPHK1 at 100 uM
Sphingosine kinase 1 (Homo sapiens), sequence (Q9NYA1 whole entry): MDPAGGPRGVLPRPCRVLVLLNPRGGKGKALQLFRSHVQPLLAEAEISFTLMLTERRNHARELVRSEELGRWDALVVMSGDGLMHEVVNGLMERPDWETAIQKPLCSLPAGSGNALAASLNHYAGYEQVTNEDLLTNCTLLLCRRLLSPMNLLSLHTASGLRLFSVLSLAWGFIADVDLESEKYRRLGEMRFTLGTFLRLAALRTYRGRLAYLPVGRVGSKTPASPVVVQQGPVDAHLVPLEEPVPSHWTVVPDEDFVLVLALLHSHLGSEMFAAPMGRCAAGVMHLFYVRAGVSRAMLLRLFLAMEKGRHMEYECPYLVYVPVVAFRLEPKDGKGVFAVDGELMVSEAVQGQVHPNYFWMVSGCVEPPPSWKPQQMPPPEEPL

Sphingosine 1-phosphate receptor 3 (Homo sapiens), sequence (Q99500 whole entry): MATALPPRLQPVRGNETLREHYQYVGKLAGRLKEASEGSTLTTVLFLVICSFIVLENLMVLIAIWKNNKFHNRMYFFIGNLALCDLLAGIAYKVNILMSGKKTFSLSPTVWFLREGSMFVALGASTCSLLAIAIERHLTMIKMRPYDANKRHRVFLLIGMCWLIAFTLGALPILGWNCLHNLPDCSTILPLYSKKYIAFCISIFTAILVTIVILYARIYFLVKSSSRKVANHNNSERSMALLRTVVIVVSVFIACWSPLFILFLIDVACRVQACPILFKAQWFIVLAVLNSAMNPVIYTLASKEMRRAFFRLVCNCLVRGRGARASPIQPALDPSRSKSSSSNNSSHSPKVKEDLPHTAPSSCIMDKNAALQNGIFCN

CCCCCCCCc1ccc(-c2coc(C(C)(N)COP(=O)(O)O)n2)cc1 (centres undefined)
Ratio [1]: 1 | Ratio EC50 [2]: 52.5 | Ratio [3]: 0 | Ratio [4]: 0.8 | Ratio EC50 [5]: 24.1 | Ratio EC50 [6]: 4.28 | Ratio [7]: 0.6

CCCCCCCCc1ccc(-c2cnc([C@](C)(N)CO)[nH]2)cc1
Activity [8]: inactive | Activity (Mus musculus): 75%

CCCCCCCCc1ccc(-c2noc(C(C)(N)COP(=O)(O)O)n2)cc1 (racemic)
Ratio [1]: 0.51 | Ratio EC50 [2]: 23 | Ratio [9]: 0.81 | Ratio EC50 [10]: 0.52 | Ratio [3]: 0 | Ratio [4]: 0.89 | Ratio EC50 [5]: 4.35 | Ratio EC50 [6]: 24.4 | Ratio EC50 [11]: inactive | Ratio [7]: 0.73

CCCCCCCCc1ccc(-c2cnc([C@](C)(N)COP(=O)(O)O)[nH]2)cc1.O=C(O)C(F)(F)F.O=C(O)C(F)(F)F
Ratio [1]: 0.61 | Ratio EC50 [2]: 1000 | Ratio [9]: 1.19 | Ratio EC50 [10]: 4.13 | Ratio [3]: 0 | Ratio [4]: 0.92 | Ratio EC50 [5]: 16.1 | Ratio EC50 [6]: 8.09 | Ratio EC50 [11]: inactive | Ratio [7]: 0.83 | Activity (Mus musculus): 75%

CCCCCCCCc1ccc(-c2cnc([C@@](C)(N)CO)[nH]2)cc1
Activity [12]: 20% | Activity (Mus musculus): 75%

CCCCCCCCc1ccc(-c2cnc([C@@](C)(N)COP(=O)(O)O)[nH]2)cc1.O=C(O)C(F)(F)F.O=C(O)C(F)(F)F
Ratio [1]: 0.65 | Ratio EC50 [2]: 50.8 | Ratio [9]: 0.93 | Ratio EC50 [10]: 0.59 | Ratio [3]: 0 | Ratio [4]: 0.87 | Ratio EC50 [5]: 3.62 | Ratio EC50 [6]: 1.09 | Ratio EC50 [11]: inactive | Ratio [7]: 0.83 | Activity (Mus musculus): 75%

CCCCCCCCc1ccc(-c2nc(C(C)(N)CO)no2)cc1 (centres undefined)
Activity [13]: Active

CCCCCCCCc1ccc(-c2nc(C(C)(N)COP(=O)(O)O)no2)cc1 (centres undefined)
Ratio [3]: 0 | Ratio [4]: 1 | Ratio EC50 [5]: 21.6 | Ratio EC50 [6]: 2.5 | Ratio [7]: 1
